# The entries come from a sample that favours hits as a whole.
# PKD1 inh = inhibitors of human PKD1 kinase, biochemical, fluorescence polarization | Serine/threonine-protein kinase D1 (Homo sapiens), Q15139 | PKD1 kinase fluorescence polarization assay | inhibition, % (concentration not given with the values) | hit rate 0.056% among 200,000 | AID 797, 2007
# GSH bead fluor = compound fluorescence on glutathione beads, profiling panel, artefact control, biophysical, 488/530 nm, flow cytometry. fluorescence (KMESF) at 10 µM. GSH beads flow cytometry, compound fluorescence 488/530 nm; hits give high values. hit rate 0.25% among 190,000; in the data active means fluorescence above about 89;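 further: glutathione beads carrying GST-tagged Bcl family fusion proteins plus one bare bead set; values are compound well signal with DMSO vehicle wells as background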
# ABCB1 block = ABCB1 efflux pump inhibitors, primary screen, cell-based, multiplex, flow cytometry, ABCG2 counter-screen; ATP-dependent translocase ABCB1 (Homo sapiens), P08183; CCRF-Adr cells, JC-1 efflux; inhibition, % at 6.6 µM; hit rate 0.067% among 190,000; AID 1326, 2008; in the data active means inhibition above about 40%;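 further: 0% = vehicle and 100% = reference inhibitor; higher value means more JC-1 retained so stronger ABCB1 efflux block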
# L major viab = Leishmania major promastigote growth inhibition, primary screen | Leishmania major promastigotes, resazurin fluorescence viability | inhibition, % at 10 µM | hit rate 9% among 200,000 | AID 1063, 2008;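 further: promastigotes grown with compound for 44 hours at 28 °C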
# Avidin bead fluor = green autofluorescence of compounds with avidin beads – biophysical, 488/530 nm, flow cytometry, artefact control, profiling panel | compound fluorescence 488/530 nm; hits give high values | hit rate 0.38% among 220,000 | fluorescence (KMESF) at 10 µM | AID 1775, 2009; in the data active means fluorescence above about 47
# ABCG2 block = ABCG2 efflux pump inhibitors, primary screen, multiplex with ABCB1, IgMXP3 cells, flow cytometry; Broad substrate specificity ATP-binding cassette transporter ABCG2 (Homo sapiens), Q9UNQ0; JC-1 efflux; inhibition, % at 6.6 µM; hit rate 0.1% among 190,000; AID 1325, 2008;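 active means inhibition above 80%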;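 further: 0% = DMSO and 100% = nicardipine control wells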
# Target sequence (Q9UNQ0 whole entry, looked up): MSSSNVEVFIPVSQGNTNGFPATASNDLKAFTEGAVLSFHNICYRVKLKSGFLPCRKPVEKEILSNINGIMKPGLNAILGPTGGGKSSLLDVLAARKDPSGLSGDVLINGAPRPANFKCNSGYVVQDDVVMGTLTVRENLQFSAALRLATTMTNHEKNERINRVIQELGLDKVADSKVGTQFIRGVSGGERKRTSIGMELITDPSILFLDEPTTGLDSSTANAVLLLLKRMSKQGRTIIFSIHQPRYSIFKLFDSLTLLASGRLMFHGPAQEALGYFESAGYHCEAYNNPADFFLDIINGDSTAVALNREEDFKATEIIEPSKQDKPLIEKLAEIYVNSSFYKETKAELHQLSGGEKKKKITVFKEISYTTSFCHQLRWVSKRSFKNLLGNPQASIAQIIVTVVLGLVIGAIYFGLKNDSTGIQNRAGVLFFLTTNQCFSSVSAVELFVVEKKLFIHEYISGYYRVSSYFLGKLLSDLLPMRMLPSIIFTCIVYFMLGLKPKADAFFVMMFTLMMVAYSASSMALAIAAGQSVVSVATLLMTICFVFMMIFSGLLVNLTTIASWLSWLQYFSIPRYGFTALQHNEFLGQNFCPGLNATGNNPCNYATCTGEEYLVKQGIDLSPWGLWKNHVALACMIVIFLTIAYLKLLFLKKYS
#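 Incubation: cells with compound and JC-1, 10 min at 25 °C, rotating, no wash / Test system: IgMXP3 (ABCG2) plus far-red-tagged CCRF-Adr (ABCB1) cells / Compound dosing: one concentration, 6.6 µM final / Also added: JC-1 fluorescent substrate / Evaluation: efflux inhibition in percent versus controls / Detection: flow cytometry, 530 nm JC-1 signal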
# * hit, by the source's call; nt = not tested or not shown. Unless noted, no stated cut-off is given here; in the data, active means inhibition above about 50%; inactive means the rest.
SMILES,PKD1 inh,GSH bead fluor,ABCB1 block,L major viab,Avidin bead fluor,ABCG2 block
O=C(c1ccco1)N1CCN(CCCCOc2cccc3ccccc23)CC1,-12.8,25,1.1,87.5*,3,4.3
C(=N\Nc1ncnc2nc[nH]c12)/c1cccs1,-3.8,16,-0.5,17.4,10,0.0
Cc1ccc2nc(Nc3ccc4[nH]c(=O)[nH]c4c3)c(-n3nc(C)cc3C)nc2c1,-1.8,33,1.0,18.2,6,4.7
O=C(NCCN1CCOCC1)c1ccc2c(c1)N(Cc1cccc(F)c1)C(=O)c1ccccc1S2,1.2,13,6.1,100.0*,8,-2.6
Cc1cccc(NC(=O)N2CCN(Cc3ccc4c(c3)OCO4)CC2)c1C,2.1,19,0.9,55.7*,9,6.7
COc1ccc(C(=O)C2CCCN(C(=O)c3noc4c3CCCC4)C2)c(C)c1 (configuration not stated),-0.4,14,0.6,1.9,1,7.2
CCN(CC)c1nc(-c2ccccn2)nc(-c2ccccc2)c1C#N,-2.9,14,1.7,70.5*,12,4.6
O=C(NCCc1c[nH]c2ccccc12)c1cc(S(=O)(=O)N2CCCCC2)ccc1N1CCOCC1,7.7,19,2.3,64.6*,33,34.9
CCCCNC(=O)CC1NCCNC1=O (configuration not stated),-6.4,9,-0.6,3.4,11,-1.1
COc1cccc(-c2cc(C(F)(F)F)nc(-n3ccc([N+](=O)[O-])n3)n2)c1,-7.1,10,0.4,21.0,11,3.0
COc1ccccc1NC(=S)N(Cc1ccc(C)cc1)Cc1ccccn1,0.2,11,1.3,91.3*,13,1.6
c1ccc(OCc2noc(CN3CCC(C4CCCCC4)C3)n2)cc1 (configuration not stated),-7.8,13,0.1,54.5*,12,2.6
Cc1ccc(/C=N/NC(=O)CN(Cc2ccccc2)S(=O)(=O)c2ccc3c(c2)OCCO3)cc1,-10.3,5,0.4,95.3*,6,2.2
CCC(C)NC(=S)Nc1ccc(C(=O)OC)cc1 (configuration not stated),-2.8,11,-0.3,7.9,11,14.8
COc1ccc(/C=C(\CC(=O)O)c2nc3ccccc3s2)cc1O,-1.7,13,0.5,-4.5,8,8.6
Cc1ccc(Nc2nc3ccccc3[nH]2)nc1,-7.2,15,1.7,100.5*,9,7.8
CCn1nnnc1SCC(=O)N1c2ccccc2CCc2ccccc21,-4.8,34,1.8,53.3*,10,8.6
COC(=O)c1cc2c(ccn2-c2ccc(F)cc2)n1Cc1ccc(C#N)cc1,-2.7,7,0.6,46.9,4,0.2
CCC(=O)c1ccc(OCCN2CCOCC2)cc1,-2.8,29,0.2,-3.8,21,-5.2
CCOC(=O)c1c(C)[nH]c(C)c1C(=O)COC(=O)/C=C/c1cccc(F)c1,-6.1,15,1.2,-0.2,5,43.0
Cc1cc(C(=O)COC(=O)CC2Sc3ccccc3NC2=O)c(C)n1-c1cccc(C(F)(F)F)c1 (configuration not stated),-5.8,11,0.6,97.0*,7,0.5
CC(=O)Nc1nc(CC(C)C)cc(-c2ccco2)c1C#N,-5.4,21,0.1,-2.1,57*,0.3
Brc1ccc(-c2cn3c(n2)CCc2ccc4cccnc4c2-3)cc1,-7.2,11,0.3,100.0*,36,0.3
CC(=O)c1c(C(C)=O)c(C)n(-c2cccc3cccnc23)c1C,-0.7,10,1.0,-1.3,9,1.5
CC(=O)Nc1nc(CC(C)C)cc(-c2ccccc2)c1C#N,nt,nt,nt,nt,3,nt
SMILES,PKD1 inh,GSH bead fluor,ABCB1 block,L major viab,Avidin bead fluor,ABCG2 block
Cc1ccc(C(=O)N2CC3(C(C)C)CN(C(=O)c4ccc(C)cc4)CC(C(C)C)(C2)C3=O)cc1,-10.1,15,1.5,95.4*,6,0.8
Cc1cccc(Nc2cc(C)c3c(O)cccc3n2)c1C,0.3,13,1.3,99.2*,5,2.8
NC(=O)C1=C[C@H](c2csc3ccccc23)C[C@H](OCCCCO)O1,0.6,21,0.7,-5.5,5,3.6
O=C(NCc1nnc(SCC(=O)N2CCOCC2)o1)c1c(F)cccc1Cl,-2.2,13,-0.1,-6.0,10,0.7
CCOc1cc(CNCCN2CCOCC2)ccc1OCc1ccccc1Cl,-3.1,20,0.2,98.2*,8,0.0
COc1ccccc1CN1CCCC(C(=O)N2CCCCC2)C1 (configuration not stated),nt,nt,nt,nt,5,nt
COC(=O)c1ccc(/C=N/N2CCN(Cc3ccc(Cl)cc3)CC2)cc1,nt,nt,nt,nt,4,nt
Cn1c(N)c(C(=O)COC(=O)C2(c3ccccc3F)CCCC2)c(=O)n(C)c1=O,-1.2,32,0.8,78.5*,10,2.7
CSc1ccc(C(=O)C2CCCN(S(=O)(=O)c3c(C)noc3C)C2)cc1 (configuration not stated),5.4,15,0.6,-4.6,11,1.1
Cc1ccccc1NS(=O)(=O)c1cc(C(=O)N2CCCC2)ccc1C,-4.4,20,0.5,-1.4,40,1.1
CCOC(=O)C1(Cc2ccccc2C(F)(F)F)CCN(C(=O)c2cc(C(C)=O)n[nH]2)CC1,1.1,9,1.2,5.7,9,1.2
CC(=O)C1=C(O)C(=O)N(Cc2ccccc2)C1c1cccs1 (configuration not stated),-2.3,68,0.4,-4.7,171*,1.1
CC(C)=CCCC(C)CN1CCC(N2CCC(C(=O)N3CCOCC3)CC2)CC1 (configuration not stated),-0.4,11,-0.3,96.1*,3,-0.8
CC(C)(C)n1nnnc1C(c1cccs1)N(Cc1ccccc1)Cc1ccco1 (configuration not stated),-8.3,13,0.2,12.2,9,0.4
O=C(COC(=O)c1ccc2c(c1)C(=O)N(c1cccc3ncccc13)C2=O)c1ccc(Cl)cc1,-1.8,3,0.1,-9.3,3,0.1
O=C1CC(c2cc([N+](=O)[O-])ccc2Cl)c2c(ccc3ccccc23)N1 (configuration not stated),1.5,20,0.3,92.3*,14,0.7
C(=N\c1nc2ccccc2n1CCN1CCCCC1)/c1cccs1,-0.5,270*,-0.4,53.2*,5,-0.8
CCOC(=O)c1c(NC(=O)COC)sc(C)c1C,-1.0,126*,0.5,-0.3,6,8.4
CC(C)Cn1c(=O)c2ccccc2n2c(SCC(=O)N3c4ccccc4CC3C)nnc12 (configuration not stated),-4.5,9,nt,71.8*,14,0.7

# Screening results as filed in PubChem BioAssay.
